Each compound was assayed against Serotonin 3 (5-HT3) receptor (Rattus norvegicus) (UniProt P35563+Q9JJ16) (assay: Inhibition of 5-HT evoked reflex bradycardia in rat.).
Assay type: functional, organism-based
How it was run: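 Anesthetized rats (260–290 g; urethane 1.25 g/kg ip) with blood pressure and heart rate recorded. A submaximal 5-HT dose (6 μg/kg iv) was given repeatedly and heart-rate changes were quantified. Test agents were given iv before 5-HT. ID50 is the dose cutting the 5-HT-evoked response to 50% of control.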

Row | SMILES | ID50 [µg/kg]
1 | CN1C2CCC1CC(OC(=O)c1nn(C)c3ccccc13)C2 (stereo not drawn) | 1.4
2 | CN1C2CCC1CC(NC(=O)c1n[nH]c3ccccc13)C2 (stereo not drawn) | 1.2
3 | Cc1cc(C(=O)NC2CC3CCC(C2)N3C)n2ccccc12 (stereo not drawn) | 1.6
4 | CN1C2CCC1CC(NC(=O)c1ccc3ccccn13)C2 (stereo not drawn) | > 10
5 | CCc1nc(C(=O)NC2CC3CCC(C2)N3C)c2ccccn12 (stereo not drawn) | 1
6 | CCc1cc(C(=O)NC2CC3CCC(C2)N3C)n2ccccc12 (stereo not drawn) | 1
7 | CN1[C@@H]2CC[C@H]1C[C@@H](OC(=O)c1c[nH]c3ccccc13)C2 | 1.4
8 | CN1C2CCC1CC(OC(=O)c1[nH]nc3ccccc13)C2 (stereo not drawn) | 5.3
9 | Cc1nccn1CC1CCc2c(c3ccccc3n2C)C1=O (stereo not drawn) | 3.6
10 | CCc1nc(C(=O)NC2CC3CCCC(C2)N3C)c2ccccn12 (stereo not drawn) | 0.5

The remaining lines, values ahead:

Row | ID50 [µg/kg] | SMILES
11 | 2 | CN1C2CCCC1CC(NC(=O)c1nn(C)c3ccccc13)C2 (stereo not drawn)
12 | 12.4 | CN1C2CCCC1CC(NC(=O)c1[nH]nc3ccc(Cl)cc13)C2 (stereo not drawn)
13 | > 100 | CN1C2CCCC1CC(NC(=O)c1c3ccccc3nn1C)C2 (stereo not drawn)
14 | 1.1 | CN1C2CCCC1CC(NC(=O)c1[nH]nc3ccccc13)C2 (stereo not drawn)
15 | 0.6 | CCn1nc(C(=O)NC2CC3CCCC(C2)N3C)c2ccccc21 (stereo not drawn)
16 | 4.7 | CN1C2CCC1CC(NC(=O)c1cc(-c3ccccc3)c3ccccn13)C2 (stereo not drawn)
17 | 6.8 | CN1C2CCCC1CC(NC(=O)c1cn(C)c3ccccc13)C2 (stereo not drawn)
18 | 1 | CN1C2CCCC1CC(NC(=O)c1[nH]nc3ccc(F)cc13)C2 (stereo not drawn)

Source: ChEMBL document CHEMBL1124837, “5-Hydroxytryptamine (5-HT3) receptor antagonists. 1. Indazole and indolizine-3-carboxylic acid derivatives” (J Med Chem, 1990)
